Assay results: paper PMC10975593 (ACS Omega, 2024)
Where two headings read alike, the source gives them in different places.

Columns and labels:
[1] = test system: Fibro cell line; test: % inhibition on normal cell line; assay type: cell-based; conditions: for inhibition at 10 µM: read-out: %inhibition at 10 μM; for inhibition at 100 µM: read-out: %inhibition at 100 μM
[2] = molecular target: PI3Kγ enzyme (Homo sapiens, UniProt P48736); test: Adapta universal kinase assay, anti-PI3Kγ activity; assay type: biochemical
In short: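 Adapta ADP-detection TR-FRET immunoassay with test compound at 100 μM. The kinase reaction runs 60 min. It is then stopped by a detection solution of EDTA, europium-labelled anti-ADP antibody and Alexa Fluor 647-labelled ADP tracer. ADP formed displaces the tracer and lowers the TR-FRET signal. ADP formation is calculated from the emission ratio.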

[3] = test system: Staphylococcus aureus; test: Disc diffusion antimicrobial test; assay type: cell-based; conditions: 24 h; for zone of inhibition at 100 µg/mL: Staphylococcus aureus, read-out: zone of inhibition (diameter of inhibition)
In short: (§1)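 Disc diffusion on nutrient agar, test compound at 100 μg/mL with DMSO as solvent. Plates incubated at 37 °C for 24 h after inoculation, then zone of inhibition measured and compared with standards. Controls were DMSO, amoxicillin, ciprofloxacin and tetracycline.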

[4] = test system: A549 cancer cell line; test: MTT assay; assay type: cell-based; conditions: for inhibition at 100 µM / IC50: Homo sapiens, A549, 72 h; for inhibition at 100 µM: read-out: experimental % of inhibition on A549 cancer cell line
In short: (§2)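 A549 in DMEM and MCF-7 in RPMI, each with 10% heat-inactivated FBS, 1% penicillin/streptomycin and 2 mmol/L glutamine at 37 °C, 5% CO2. Seeded at 2000 (A549) or 10,000 (MCF-7) cells/well and attached 24 h. Then 72 h with test compound at varying concentrations. MTT (5 mg/mL stock) added for 4 h at 37 °C, formazan dissolved in DMSO, absorbance read at 450/540 nm. Triplicates in three separate experiments.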

[5] = test system: Escherichia coli; test: Disc diffusion antimicrobial test; assay type: cell-based; conditions: 24 h; for zone of inhibition at 100 µg/mL: Escherichia coli, read-out: zone of inhibition (diameter of inhibition)
In short: as §1

[6] = test system: MCF-7 cancer cell line; test: MTT assay; assay type: cell-based
In short: as §2

[7] = test system: A549 cancer cell line; conditions: cited from earlier work
[8] = read-out: % of inhibition (mean) against PI3Kγ enzyme
[9] = read-out: % of inhibition against PI3Kγ enzyme, point 1
[10] = read-out: % of inhibition against PI3Kγ enzyme, point 2

PI3Kγ enzyme, sequence (P48736 whole entry): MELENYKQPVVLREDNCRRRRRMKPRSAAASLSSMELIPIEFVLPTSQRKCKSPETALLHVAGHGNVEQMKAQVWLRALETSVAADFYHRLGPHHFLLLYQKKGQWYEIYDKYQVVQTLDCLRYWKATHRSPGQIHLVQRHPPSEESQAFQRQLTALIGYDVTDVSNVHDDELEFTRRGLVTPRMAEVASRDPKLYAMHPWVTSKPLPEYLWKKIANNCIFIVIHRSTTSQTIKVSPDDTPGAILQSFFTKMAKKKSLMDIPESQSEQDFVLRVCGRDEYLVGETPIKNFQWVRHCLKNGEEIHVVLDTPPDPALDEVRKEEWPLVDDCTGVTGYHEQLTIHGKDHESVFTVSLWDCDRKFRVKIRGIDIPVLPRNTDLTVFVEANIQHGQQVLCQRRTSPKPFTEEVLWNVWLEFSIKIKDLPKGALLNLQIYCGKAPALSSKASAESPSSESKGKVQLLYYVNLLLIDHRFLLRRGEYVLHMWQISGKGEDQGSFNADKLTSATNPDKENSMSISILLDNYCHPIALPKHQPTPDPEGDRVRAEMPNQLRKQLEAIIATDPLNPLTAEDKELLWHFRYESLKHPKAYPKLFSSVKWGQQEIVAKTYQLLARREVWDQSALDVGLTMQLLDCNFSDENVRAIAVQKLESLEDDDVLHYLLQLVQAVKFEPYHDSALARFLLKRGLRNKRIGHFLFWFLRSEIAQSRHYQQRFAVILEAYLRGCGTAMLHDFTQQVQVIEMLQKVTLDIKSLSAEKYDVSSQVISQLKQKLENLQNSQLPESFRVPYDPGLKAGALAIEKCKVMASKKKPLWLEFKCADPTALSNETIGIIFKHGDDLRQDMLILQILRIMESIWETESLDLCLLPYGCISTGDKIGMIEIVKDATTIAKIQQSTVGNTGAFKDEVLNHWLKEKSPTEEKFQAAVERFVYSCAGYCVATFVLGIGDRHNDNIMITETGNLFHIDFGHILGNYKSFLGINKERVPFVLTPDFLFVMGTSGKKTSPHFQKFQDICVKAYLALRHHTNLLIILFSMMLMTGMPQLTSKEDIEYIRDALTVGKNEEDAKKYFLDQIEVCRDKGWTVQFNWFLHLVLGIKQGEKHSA

Compound | inhibition at 100 µM [2, 8] [%] | inhibition at 100 µM [2, 9] [%] | inhibition at 100 µM [2, 10] [%] | inhibition at 10 µM [1] [%] | inhibition at 100 µM [1] [%] | zone of inhibition at 100 µg/mL [3] [mm] | inhibition at 100 µM [4] [%] | zone of inhibition at 100 µg/mL [5] [mm] | also measured
N-(benzo[d]thiazol-2-yl)-2-(4-(2-oxo-2-(piperazin-1-yl)ethyl)piperazin-1-yl)acetamide [OMS15] | – | – | – | – | – | – | – | – | experimental % of inhibition on MCF-7 cancer cell line ([6]; 100 μM, 72 h, MTT): –23.63%; %inhibition at 10 μM ([1]; Fibro cell line (normal), 10 μM): 34.8%; %inhibition at 100 μM ([1]; Fibro cell line (normal), 100 μM): 70%; % of inhibition against PI3Kγ enzyme, point 1 ([2]; 100 μM): 0%; % of inhibition against PI3Kγ enzyme, point 2 ([2]; 100 μM): 0%; % of inhibition (mean) against PI3Kγ enzyme ([2]; 100 μM, mean of 2 trials): 0%; zone of inhibition (diameter of inhibition) ([3]; disc diffusion, 100 μg/mL, S. aureus): 0 mm; experimental % of inhibition on A549 cancer cell line ([4]; 100 μM, 72 h, MTT): 56.69%; zone of inhibition (diameter of inhibition) ([5]; disc diffusion, 100 μg/mL, E. coli): 0 mm
CN(C)C1CCN(C(=O)c2ccc(NC(=O)Nc3ccc(-c4nc(N5CCOCC5)nc(N5CCOCC5)n4)cc3)cc2)CC1 [Gedatolisib, reference compound] | – | – | – | – | – | – | – | – | IC50 ([6]; Homo sapiens, MCF7, 72 h): 13.1 µM; IC50 ([7]; read-out: reported IC50): 9.05 µM; IC50 [4]: 16.5 µM
O=C(CNc1ccc(I)cc1)Nc1nc2ccccc2s1 [OMS4, N-(1,3-benzothiazol-2-yl)-2-(4-iodoanilino)acetamide] | 0 | 0 | 0 | 1.32 | 27.6 | 10 | -2.32 | 0 | –
O=C(CNC1CCCCC1)Nc1nc2ccccc2s1 [OMS1, N-(1,3-benzothiazol-2-yl)-2-(cyclohexylamino)acetamide] | 47 | 54 | 40 | 0.85 | 13 | 22 | 1.72 | 0 | –
CC1(C)S[C@@H]2[C@H](NC(=O)[C@H](N)c3ccc(O)cc3)C(=O)N2[C@H]1C(=O)O [Amoxicillin, reference compound] | – | – | – | – | – | 22 | – | – | –
O=C(CNc1ccc(S(=O)(=O)Nc2ccccn2)cc1)Nc1nc2ccccc2s1 [OMS8, N-(1,3-benzothiazol-2-yl)-2-{4-[(pyridine-2-yl)sulfamoyl]anilino}acetamide] | 0 | 0 | 0 | 8.62 | 43.3 | 0 | 11.2 | 0 | –
NS(=O)(=O)c1ccc(NCC(=O)Nc2nc3ccccc3s2)cc1 [OMS6, N-(1,3-benzothiazol-2-yl)-2-(4-sulfamoylanilino)acetamide] | 13 | 3 | 22 | 1.52 | 62.7 | 0 | 39.6 | 0 | –
COc1cccc2c1C(=O)c1c(O)c3c(c(O)c1C2=O)C[C@@](O)(C(=O)CO)C[C@@H]3O[C@H]1C[C@H](N)[C@H](O)[C@H](C)O1 [Doxorubicin, reference compound] | – | – | – | – | – | – | 82.2 | – | IC50 ([7]; read-out: reported IC50 against A549): 0.071 µM; IC50 [4]: 16.6 µM
N=C(N)NS(=O)(=O)c1ccc(NCC(=O)Nc2nc3ccccc3s2)cc1 [OMS7, N-(1,3-benzothiazol-2-yl)-2-[4-(carbamimidoylsulfamoyl)anilino]acetamide] | 25 | 29 | 22 | 1.88 | 16.4 | 0 | -3.59 | 0 | –
O=C(CNc1ccc(F)cc1)Nc1nc2ccccc2s1 [OMS3, N-(1,3-benzothiazol-2-yl)-2-(4-fluoroanilino)acetamide] | 24 | 20 | 28 | 10.3 | 63.8 | 15 | 2.8 | 0 | –
CNC(=O)c1cc(Oc2ccc(NC(=O)Nc3ccc(Cl)c(C(F)(F)F)c3)cc2)ccn1 [Sorafenib, reference compound] | – | – | – | 10.7 | 26.3 | – | – | – | –

Second part, led by results:

inhibition at 100 µM [2, 8] [%] | inhibition at 100 µM [2, 9] [%] | inhibition at 100 µM [2, 10] [%] | Compound | inhibition at 10 µM [1] [%] | inhibition at 100 µM [1] [%] | zone of inhibition at 100 µg/mL [3] [mm] | inhibition at 100 µM [4] [%] | zone of inhibition at 100 µg/mL [5] [mm] | also measured
2 | 3 | 0 | O=C(CN1CCN(c2cccc(O)c2)CC1)Nc1nc2ccccc2s1 [OMS10, N-(1,3-benzothiazol-2-yl)-2-[4-(3-hydroxyphenyl)piperazin-1-yl]acetamide] | 15.9 | 44.1 | 11 | 38.1 | 0 | –
3 | 6 | 0 | O=C(CN1CCN(c2ccc([N+](=O)[O-])cc2)CC1)Nc1nc2ccccc2s1 [OMS11, N-(1,3-benzothiazol-2-yl)-2-[4-(4-nitrophenyl)piperazin-1-yl]acetamide] | 21.3 | 19.2 | 0 | 22 | 0 | –
16 | 28 | 4 | O=C(CN1CCN(c2ccccc2O)CC1)Nc1nc2ccccc2s1 [OMS12, N-(1,3-benzothiazol-2-yl)-2-[4-(2-hydroxyphenyl)piperazin-1-yl]acetamide] | 24.3 | 22.2 | 20 | 48.5 | 0 | –
2 | 0 | 3 | O=C(CN1CCOCC1)Nc1nc2ccccc2s1 [OMS9, N-(1,3-benzothiazol-2-yl)-2-(morpholin-4-yl)acetamide] | 11.8 | 3.11 | 0 | 17.2 | 0 | –
1 | 2 | 0 | O=C(CN1CCN(CC(=O)Nc2nc3ccccc3s2)CC1)Nc1nc2ccccc2s1 [OMS16, 2,2′-(piperazine-1,4-diyl)bis(N-(benzo[d]thiazol-2-yl)acetamide)] | 53.8 | 70.1 | 0 | 56.6 | 0 | –
3 | -2 | 8 | O=C(CN1CCN(c2ccccn2)CC1)Nc1nc2ccccc2s1 [OMS13, N-(1,3-benzothiazol-2-yl)-2-[4-(pyridin-2-yl)piperazin-1-yl]acetamide] | 21.1 | 13.8 | 0 | 26.9 | 0 | –
